Calls of active or inactive are those of the source. No cut-off for these calls is given here.
Tests used:
[1] = biological target: T1, Muscarinic acetylcholine receptor (Rattus norvegicus) (UniProt P08482+P08483+P08485+P08911+P10980); experiment: Displacement of [3H]NMS from muscarinic receptor in Sprague-Dawley rat brain homogenates assessed as remaining protein bound radioligand levels at 300 pM to 1 uM preincubated for 60 mins followed by single washout treatment by liquid scintillation counting method relative to control
Summary of the method: (§1)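 Rat brain homogenates incubated with test ligand at 25 °C. [3H]N-methyl scopolamine binding to muscarinic receptors measured before and after wash-out with ice-cold buffer and expressed as binding remaining. Based on at least four experiments.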

[2] = biological target: T1, Muscarinic acetylcholine receptor (Rattus norvegicus); experiment: Displacement of [3H]NMS from muscarinic receptor in Sprague-Dawley rat brain homogenates assessed as remaining protein bound radioligand levels at 300 pM to 1 uM after 60 mins by liquid scintillation counting method relative to control; summary of the method: as §1
[3] = biological target: Muscarinic acetylcholine receptor; experiment: Displacement of [3H]NMS from muscarinic receptor in Sprague-Dawley rat brain homogenates after 60 mins by liquid scintillation counting method
Summary of the method: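 Competition binding against [3H]N-methyl scopolamine in rat brain homogenates carrying muscarinic receptors; read-out as log IC50; data from at least four experiments.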

[4] = biological target: T1, Muscarinic acetylcholine receptor (Rattus norvegicus); experiment: Displacement of [3H]NMS from muscarinic receptor in Sprague-Dawley rat brain homogenates assessed as remaining protein bound radioligand levels at 300 pM to 1 uM preincubated for 60 mins followed by double washout treatment by liquid scintillation counting method relative to control; summary of the method: as §1
Rattus norvegicus [5] = experiment: In vivo displacement of [3H]NMS from muscarinic receptor in rat bladder assessed as increase in [3H]NMS Kdapp at 10 uM administered via intravesical instillation measured after 30 mins; type: functional, organism-based
Summary of the method: (§2)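 Rats received the compound by intravesical instillation. Bladders were dissected 30 min or 24 h afterwards and [3H]N-methyl scopolamine binding to bladder muscarinic receptors was measured directly. The apparent Kd (Kdapp) of the radioligand was calculated and compared against control animals.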

Rattus norvegicus [6] = experiment: In vivo displacement of [3H]NMS from muscarinic receptor in rat bladder assessed as increase in [3H]NMS Kdapp at 10 uM administered via intravesical instillation measured after 24 hrs; type: functional, organism-based; summary of the method: as §2
[7] = biological target: T2, Muscarinic acetylcholine receptor M4 (Rattus norvegicus, UniProt P08485); experiment: Displacement of [3H]NMS from muscarinic receptor M4 in Sprague-Dawley rat brain homogenates after 60 mins by liquid scintillation counting method
T2 sequence (P08485 whole entry): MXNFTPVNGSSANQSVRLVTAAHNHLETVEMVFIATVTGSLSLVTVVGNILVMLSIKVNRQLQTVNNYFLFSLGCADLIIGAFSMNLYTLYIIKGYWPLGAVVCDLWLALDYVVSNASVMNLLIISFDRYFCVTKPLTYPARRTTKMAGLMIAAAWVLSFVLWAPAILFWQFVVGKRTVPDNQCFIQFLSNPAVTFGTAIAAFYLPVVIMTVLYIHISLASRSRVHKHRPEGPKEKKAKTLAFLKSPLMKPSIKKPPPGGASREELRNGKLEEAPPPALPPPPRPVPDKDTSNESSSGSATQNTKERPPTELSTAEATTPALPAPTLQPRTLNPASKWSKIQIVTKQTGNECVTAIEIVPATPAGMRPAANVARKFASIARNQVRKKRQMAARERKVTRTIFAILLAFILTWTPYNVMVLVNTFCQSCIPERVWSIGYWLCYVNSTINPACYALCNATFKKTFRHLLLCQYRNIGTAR

[8] = biological target: T3, Muscarinic acetylcholine receptor M1 (Rattus norvegicus, UniProt P08482); experiment: Displacement of [3H]NMS from muscarinic receptor M1 in Sprague-Dawley rat brain homogenates after 60 mins by liquid scintillation counting method
T3 sequence (P08482 whole entry): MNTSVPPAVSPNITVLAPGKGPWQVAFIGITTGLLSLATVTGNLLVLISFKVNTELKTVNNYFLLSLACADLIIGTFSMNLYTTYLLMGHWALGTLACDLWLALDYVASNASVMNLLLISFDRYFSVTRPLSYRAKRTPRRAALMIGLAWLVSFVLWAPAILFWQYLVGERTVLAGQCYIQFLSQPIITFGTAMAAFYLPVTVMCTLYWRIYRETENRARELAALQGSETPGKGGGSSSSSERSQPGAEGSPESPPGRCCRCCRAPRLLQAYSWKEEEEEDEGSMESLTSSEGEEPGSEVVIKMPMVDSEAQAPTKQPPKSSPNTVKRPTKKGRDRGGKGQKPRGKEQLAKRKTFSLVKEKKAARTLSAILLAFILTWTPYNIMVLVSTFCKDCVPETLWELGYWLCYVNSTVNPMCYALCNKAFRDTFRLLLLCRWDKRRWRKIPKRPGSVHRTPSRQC

[9] = biological target: T4, Muscarinic acetylcholine receptor M5 (Rattus norvegicus, UniProt P08911); experiment: Displacement of [3H]NMS from muscarinic receptor M5 in Sprague-Dawley rat brain homogenates after 60 mins by liquid scintillation counting method
T4 sequence (P08911 whole entry): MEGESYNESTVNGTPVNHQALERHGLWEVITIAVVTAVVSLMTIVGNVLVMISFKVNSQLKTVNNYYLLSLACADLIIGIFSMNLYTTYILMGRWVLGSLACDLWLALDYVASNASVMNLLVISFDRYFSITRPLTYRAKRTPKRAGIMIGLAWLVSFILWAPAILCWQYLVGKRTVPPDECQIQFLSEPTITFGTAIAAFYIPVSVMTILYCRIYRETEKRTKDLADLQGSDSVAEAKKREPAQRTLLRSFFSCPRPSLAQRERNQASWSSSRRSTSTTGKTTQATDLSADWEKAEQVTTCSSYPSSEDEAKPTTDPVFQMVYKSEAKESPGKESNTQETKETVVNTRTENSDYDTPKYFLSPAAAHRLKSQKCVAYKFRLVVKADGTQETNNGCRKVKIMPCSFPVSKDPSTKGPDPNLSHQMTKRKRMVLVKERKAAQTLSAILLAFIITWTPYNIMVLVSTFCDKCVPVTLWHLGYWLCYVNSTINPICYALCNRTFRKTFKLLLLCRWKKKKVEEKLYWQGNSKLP

[10] = biological target: T5, Muscarinic acetylcholine receptor M2 (Rattus norvegicus, UniProt P10980); experiment: Displacement of [3H]NMS from muscarinic receptor M2 in Sprague-Dawley rat brain homogenates after 60 mins by liquid scintillation counting method
T5 sequence (P10980 whole entry): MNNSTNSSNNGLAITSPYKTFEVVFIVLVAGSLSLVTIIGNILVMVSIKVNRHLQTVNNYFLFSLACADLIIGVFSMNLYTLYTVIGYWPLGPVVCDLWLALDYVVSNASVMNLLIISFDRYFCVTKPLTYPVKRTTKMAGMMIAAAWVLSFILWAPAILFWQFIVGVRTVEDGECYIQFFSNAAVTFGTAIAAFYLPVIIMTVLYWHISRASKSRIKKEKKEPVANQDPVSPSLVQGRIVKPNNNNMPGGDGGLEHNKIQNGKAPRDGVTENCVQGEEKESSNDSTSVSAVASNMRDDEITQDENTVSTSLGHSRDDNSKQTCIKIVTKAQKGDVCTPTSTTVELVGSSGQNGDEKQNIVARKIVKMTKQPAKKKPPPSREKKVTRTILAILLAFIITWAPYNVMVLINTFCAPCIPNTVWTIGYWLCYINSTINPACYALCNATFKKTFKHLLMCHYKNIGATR

[11] = biological target: Muscarinic acetylcholine receptor M3 (Rattus norvegicus, UniProt P08483); experiment: Displacement of [3H]NMS from muscarinic receptor M3 in Sprague-Dawley rat brain homogenates after 60 mins by liquid scintillation counting method
Sequence of Muscarinic acetylcholine receptor M3 (P08483 whole entry): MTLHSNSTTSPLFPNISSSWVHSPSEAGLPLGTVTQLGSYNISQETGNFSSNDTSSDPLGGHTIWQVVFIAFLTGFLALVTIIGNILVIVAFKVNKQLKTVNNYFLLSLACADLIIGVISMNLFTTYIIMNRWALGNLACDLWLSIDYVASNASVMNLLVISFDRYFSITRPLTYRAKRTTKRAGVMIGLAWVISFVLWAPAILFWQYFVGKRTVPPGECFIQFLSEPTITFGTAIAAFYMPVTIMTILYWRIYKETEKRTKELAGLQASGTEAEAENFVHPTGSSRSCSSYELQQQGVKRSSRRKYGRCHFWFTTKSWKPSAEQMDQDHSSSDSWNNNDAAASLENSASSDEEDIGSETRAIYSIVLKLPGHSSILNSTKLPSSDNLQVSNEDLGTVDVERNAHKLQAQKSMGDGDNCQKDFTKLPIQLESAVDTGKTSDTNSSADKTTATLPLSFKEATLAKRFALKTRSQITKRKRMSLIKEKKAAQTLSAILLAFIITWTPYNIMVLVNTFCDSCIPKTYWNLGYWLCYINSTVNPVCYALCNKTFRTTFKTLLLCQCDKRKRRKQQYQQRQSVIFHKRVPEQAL

Activity [1]	Activity [2]	pIC50 [3]	Activity [4]	Ki [10]	Ki [11]	Compound	inhibition (Rattus norvegicus [5])	inhibition (Rattus norvegicus [6])	Ki [7]	Ki [8]	Ki [9]
1.9%	11.2%	8.49	–	–	–	CCCCCCCCCCCCCCCCCC(=O)OC[C@H](COP(=O)(O)OCCOCCOCCOCCOCCOCCOCCOCCOCCOCCOCCOCCNC(=O)CCCCCC(=O)NCCc1ccc(O)c([C@H](CCN(C(C)C)C(C)C)c2ccccc2)c1)OC(=O)CCCCCCCCCCCCCCCCC	–	–	–	–	–
34.9%	7.1%	7.88	63.5%	–	–	CC(C)N(CC[C@H](c1ccccc1)c1cc(CCNC(=O)CCCCCC(=O)NCCOCCOCCOCCOCCOCCOCCOCCOCCOCCO)ccc1O)C(C)C.Cl	–	–	–	–	–
1.7%	6%	8.53	2.1%	–	–	CCCCCCCCCCCCCCCCCC(=O)OC[C@H](COP(=O)(O)OCCOCCOCCOCCOCCOCCOCCOCCOCCOCCNC(=O)CCCCCC(=O)NCCc1ccc(O)c([C@H](CCN(C(C)C)C(C)C)c2ccccc2)c1)OC(=O)CCCCCCCCCCCCCCCCC	Active	Active	–	–	–
2.1%	4.7%	8.15	–	–	–	CCCCCCCCCCCCCCCCCC(=O)OC[C@H](COP(=O)(O)OCCOCCOCCOCCOCCOCCOCCOCCNC(=O)CCCCCC(=O)NCCc1ccc(O)c([C@H](CCN(C(C)C)C(C)C)c2ccccc2)c1)OC(=O)CCCCCCCCCCCCCCCCC	–	–	–	–	–

The next lines start with the compound.

Compound	Activity [1]	Activity [2]	pIC50 [3]	Activity [4]	Ki [10]	Ki [11]	inhibition (Rattus norvegicus [5])	inhibition (Rattus norvegicus [6])	Ki [7]	Ki [8]	Ki [9]
Cc1ccc(O)c([C@H](CCN(C(C)C)C(C)C)c2ccccc2)c1 [TOLTERODINE]	36.2%	9%	–	93.2%	–	–	Active	inactive	3.1 nM	1.4 nM	2.2 nM
CCCCCCCCCCCCCCCCCC(=O)OC[C@H](COP(=O)(O)OCCOCCOCCOCCNC(=O)CCCCCC(=O)NCCc1ccc(O)c([C@H](CCN(C(C)C)C(C)C)c2ccccc2)c1)OC(=O)CCCCCCCCCCCCCCCCC	15.5%	32.3%	7.74	–	–	–	–	–	–	–	–
CCCCCCCCCCCCCCCCCC(=O)OC[C@H](COP(=O)(O)OCCOCCNC(=O)CCCCCC(=O)NCCc1ccc(O)c([C@H](CCN(C(C)C)C(C)C)c2ccccc2)c1)OC(=O)CCCCCCCCCCCCCCCCC	59.2%	66.4%	6.91	–	–	–	–	–	–	–	–
CCCCCCCCCCCCCCCCCC(=O)OC[C@H](COP(=O)(O)OCCOCCOCCOCCOCCOCCNC(=O)CCCCCC(=O)NCCc1ccc(O)c([C@H](CCN(C(C)C)C(C)C)c2ccccc2)c1)OC(=O)CCCCCCCCCCCCCCCCC	5.1%	14.5%	7.86	–	–	–	–	–	–	–	–
CC(C)N(CC[C@H](c1ccccc1)c1cc(CCNC(=O)CCCCCNC(=O)COc2ccc(/C=C/C3=[N+]4C(=Cc5ccc(-c6cccs6)n5[B-]4(F)F)C=C3)cc2)ccc1O)C(C)C	–	–	–	–	9 nM	10.3 nM	–	–	6.3 nM	4.6 nM	17.5 nM
